Variants at the floor of the assay were thinned out.

To fix the notation:
B1: tRNA (parent)
chain: GUUCCGUUGGCGUAAUGGUAACGCGUCUCCCUCCUAAGGAGAAGACUGCGGGUUCGAGUCCCGUACGGAACG

The variants in the data set derive from B1. Nature of the data set: yeast fitness relative to wild type (ratio to wild type); higher = fitter; tRNA-Arg(CCU), competitive growth, 37 C, YPD. The procedure, abridged: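 Variants of the tRNA-Arg(CCU) gene, chemically synthesised with a 3% per-site mutation rate at 69 sites, were placed at the native genomic locus in Saccharomyces cerevisiae. The pooled strains were competed in YPD at 37°C for 24 hours in six parallel replicates. Gene amplicons from the start population and from each end population were read by 100-nucleotide paired-end sequencing. Darwinian fitness relative to wild type came from changes in genotype frequencies; genotypes needed ≥ 100 starting reads, and estimates < 0.5 were set to 0.5.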
For GUUCCGUUGGCGUAUUGGCAACGCGUCUCCCUCCUAACGAGAAGACUGCGGGUUCGAGUCCCGUACGGAACG [A15U U19C G38C], the yeast fitness came to 0.589.

Regarding GUUCCGUUGGCGUAAUGGUAACGCGUCUCCCACCUAAGGAGAAGACUGGGGGUUUGAGUCCCGUACGGAACG [U32A C49G C55U], the yeast fitness is ≤ 0.5. As for GUUCCGUUGGCGUAAUAGUAACGCGUCUCCCUCCUAAGGAGAAGACUACGGGUUCGAGUCCCGUACGGAACG [G17A G48A], the yeast fitness worked out at 0.951. The result for GUUCCGUUGGCAUAAUGGUAACGCAUCUCCCUCCUAAGGAGAAGACUGCGGGUUCAAGUCCCGUACGGAACG [G12A G25A G56A] reads 0.599; that for GUUCCGCUGGCGUAAUGGUGACGCGUCUCCCUCCUAAGGAGAAGACUGCGGGUUCGAGUCCCGUACGGCACG [U7C A20G A69C], 0.594.

Regarding GUUCCGUUGGGGUACUGGUAACGGGUCUCCCUCCUAAGGAGAAGAAUGCGGGUUCGAGUCCCGUAUGGAACG [C11G A15C C24G C46A C66U], the yeast fitness is ≤ 0.5.

Regarding GUUCCGUUGGCGUAAUGGUAACGCGUCGCCGUCCUAAGGAGAAGACUGCGGGUUCGCGUCCCGUAUGGAACG [U28G C31G A57C C66U], the yeast fitness is ≤ 0.5. Under GUUCCGUUGGCGUAAUGGUAACGUGUCUCCCUCCUAAGGAAAAGACUGCGGGUUCGAGUCCCGUACGGAACG [C24U G41A] stands 0.926; under GUUCCGUUGGCGUAAUGGUAAUGCGUCUCCCUCCUAAGGUGAAGACUGCGGGUUCGAGUCACGUACGAAACG [C22U A40U C61A G68A], ≤ 0.5; under GUUCCGCUGGCGUAAUGGUAACGCGUCUCCCUCCUAAGCAGAAGACAGCGGGUUCGAAUCCCAUACGGAACG [U7C G39C U47A G58A G63A], ≤ 0.5. The result for GUUCCGUUGGCGACAUGAUAACGCGUCUCCCUCCUAAGGAGAAAACUGCGGGUUCGAGUCCCGUAGGGAACG [U13A A14C G18A G44A C66G] reads ≤ 0.5; that for GUUCCGUUGGCGUAAUGGUAACGCGUCUUCCUCCCACGGAGAAGACUGCGGGUUCGAGUCCCGUACGGAACG [C29U U35C A37C], ≤ 0.5.

On to GUUCCGUUAGCGUAAUGGAAACGCGUCUCCCUCCUAAGGAGAAGACUGCGGGUUCGAGUCCCGUCCGGAACG [G9A U19A A65C], for which the yeast fitness was found to be 0.746. GUUCCGUUGGCGUAAUGGUAACGCGUCUCCCUUCUAAGGAGAAGACUGCGAGUUCGUGUCCCGUACGGAACG [C33U G51A A57U]: the yeast fitness was ≤ 0.5. Under GUUCCGUUGGCGGAAUGGUAACGCGUCUCCCUCCUAAGGAGAAGACUGCGGGUUGGAGUACCGUACGGAACG [U13G C55G C60A] stands ≤ 0.5; under GUUCCGUUGGCGUGAUGGUAACGCGUCUCCCCCCUAAGGAGCAGACUGCGGGUUCGUGUCGCGUACGGAACG [A14G U32C A42C A57U C61G], ≤ 0.5. The result for GUACCGUUCGCGUAAUGGUAACGCGUCUCCCUCCUAAGGAGAAGACUGCGGGUUCCAGUCCCGUACGGAACG [U3A G9C G56C] reads ≤ 0.5. For GUUCCGUUGGCGUAAUGGUAACGAGUCUCCGUCCUAAGGAGAAGACUGCGCGUUUGACUCCCGUACGGAUCG [C24A C31G G51C C55U G58C A70U], the yeast fitness is ≤ 0.5. Under GUUCCGUUGGCGUAGUGGUAACGCGUCUCCCUCCUAAGCAGCAGACUGCGGGUUCGAGUCCCGUACGGAACG [A15G G39C A42C] stands 0.553; under GUUCCAUUGGCGUAAUGGUAACGCGUCUCCCUCCUAACGAGAAGACUGCGGGUACGAGUCCCGUCCGGAACG [G6A G38C U54A A65C], ≤ 0.5.

Take GUUCCGUUGGCGUAAUGGUAACGCGUCUCACUCCUAAGGAGAAGACUGAGGGUUCGUGUCCCGUACGGAGCG [C30A C49A A57U A70G]: the yeast fitness is 0.509. Regarding GCUCUGUUGGGGUAAUGGAAACGCGUCUCUCUCCUAAGGAGAAGACUGCGGGUUCGAAUCCCGUACGGAACG [U2C C5U C11G U19A C30U G58A], the yeast fitness was ≤ 0.5. Consider GUUCCGUUGGCGUAAUGGUAACGCGUCUCCCUCCUAGGGGGAAGUCUGCGGGUUCGAGUCCCGUACGGAACG [A37G A40G A45U], for which the yeast fitness was 0.566. Under GUUCCGUUGGCGUAAAGGUAACGCGUCUCCCUCCUAAGGAGAAGACUGCGGGUUCGAGUCCGGUACGGAACG [U16A C62G] stands 0.867; under GUUCCGUUGGCGUAAUGGUAACGCGUCUCCUUCCUAAGGAGAAGACUGCGGGUUCGAGUCCCGUUCGGAACG [C31U A65U], 0.955. Under GUUCCGUUGGCGUAAUGGUAACGCGUCACCUACCUAAGGAGAAGACUGCGGGUUUGAGUCCCGUACGGAACG [U28A C31U U32A C55U] stands ≤ 0.5; under GUUCCGUUGGCGUAAUGGUAACGAGGCUCCCUCCUAAGGAGACGACUGCGGGUUCGAGUCCGAUAGGGAACG [C24A U26G A43C C62G G63A C66G], 0.514.

For GUUCAGUUGGCGUAAUCGUAACGCGUCCCCCUCCUAAGGAGAAGACUGCGGGUUCGAGUCCCGUACGGAACG [C5A G17C U28C], the yeast fitness was ≤ 0.5. With GUUCCGUUGGCGUAAUGGUACCGCGUCUCCCUCCUAAGGAGAAGACUGCGGGUUAGUGUCCCGUACGGAACG [A21C C55A A57U], the yeast fitness amounted to 0.535. For GUUCCGUUGGCGUAAUGGUAACGCGACUCCCUCCUAAGGAGCAGACUGUGGGUUCGAGUGCCGUAAGGAACG [U26A A42C C49U C60G C66A], the yeast fitness is 0.733. The result for GUUCCGUUGGCGUAAUGGUAACGCGUCUCGCUCCUAGGGAGAAGACUGCGGGUUCGAGUCCCGUACGGAACG [C30G A37G] reads 0.513; that for GUUCCGUUGGCGUAAUGGUAACGCGACUCCCUCGUAAGGAGAAGACUGCGGGUUCGUGUCCUGUACGGAACG [U26A C34G A57U C62U], 0.582; that for GUUCCGUUGGCGUAAUGGUAACCCGUCUCGCUCCUAAGGAGAAGACUGCGGGUUCGAGUCCCGUACAGAACG [G23C C30G G67A], ≤ 0.5. Under GUUCCGUUGGCGUAAUGGUUACGCGUCUCCCUCCUAAGGAGAAGACUGCGGGUUCGAGUCCCGUACGGAUCG [A20U A70U] stands 0.988. Take GUCCCGUUGGCGUAAGGGUAACGCGUCUCCCUCCUAAGGAGAAGACUGCGGGUUCGAGUCCCGUACGGAACG [U3C U16G]: the yeast fitness was 0.823. The result for GUUGCGGUGGCCUAAUGGUUACGCGUCUCCCUCAUAAGGACAAGCCAGCGGGUUAGAGUCCCGUACGGAACG [C4G U7G G12C A20U C34A G41C A45C U47A C55A] reads ≤ 0.5; that for GUUCCGUUGGCGUAAUGGUAAUGCGUCUCCCUGCUAAGGAGAAGACUGCGGGUUCGAAUCCCGUAUGGAACG [C22U C33G G58A C66U], 0.595. Under GUUCCAUUGCCGUAAUGGUAACGUGUCUCCCUCUUUAGGAGAAGAAUGCGGGUUCGAGUCCCGUACGGAACG [G6A G10C C24U C34U A36U C46A] stands ≤ 0.5.

Values taken from the RNAGym collection of RNA variant scans (doi:10.1126/science.aae0568).
